For orientation: AUC means the area under the concentration-time curve, a measure of exposure. Read a high AUC as more exposure. As usually defined, the Cmax is the highest concentration seen after dosing. By Tmax is commonly meant the time from dosing to the highest level. A word on the solubility: it is the concentration that dissolves in the medium under given conditions. By IC50 is commonly meant the point on the concentration scale where inhibition reaches its midpoint.

The source of these data is publication PMC6635418 (Current Drug Delivery, 2019).

In brackets after ≈: the same amount, converted by molar mass.

The conditions of data set [1]: cited from earlier work.
Data set [2] is described as follows: Pharmacokinetics of oral topotecan with or without chrysin formulations in rats. The format is in vivo. In a few lines: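 Male Sprague-Dawley rats (250-290 g), fasted 12 h, n=3 per group. Oral BCRP substrate (10 mg/kg in saline) given alone or with test compound, free or as solid dispersion (100 mg/kg equivalent in 0.5% methylcellulose/5% PEG). Femoral arterial plasma analysed by HPLC-fluorescence (ex 350/em 527 nm), 10-1000 ng/mL. Noncompartmental: trapezoidal AUC, observed Cmax/Tmax. ANOVA with Dunnett's test.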

The nature of data set [3]: Solubility study in distilled water. It counts as physicochemical. In a few lines: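 Each formulation, equivalent to 1 mg test compound, stirred in 1 mL distilled water at 600 rpm for 24 h at room temperature. Centrifuged at 13,000 rpm for 10 min and filtered through 0.45 µm. Filtrate diluted in ethanol and quantified by C18 HPLC-UV at 267 nm against a 0.5-20 µg/mL calibration. n=3, mean±SD.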

Data set [4] deals with breast cancer resistance protein (BCRP). As to conditions: read-out: IC50 against mitoxantrone efflux; BCRP inhibition; cited from earlier work.
[5] abbreviates: male, Sprague-Dawley, rat, plasma, po, 10 mg/kg.

On to `CCCCCCCCCCCCOCCOCCOCCOCCO` [Brij®L4, polyoxyethylene (4) lauryl ether], for which the “critical micelle concentration (CMC)” value in data set [1] is 0.00097 %, w/v.

`CC[C@@]1(O)C(=O)OCc2c1cc1n(c2=O)Cc2cc3c(CN(C)C)c(O)ccc3nc2-1` [Control (Topotecan Only), topotecan]: in data set [2] (setting [5]), the AUC is 578 ± 37.2 ng·h/mL, the Cmax was 109 ± 44.5 ng/mL and the Tmax was determined as 1.3 ± 0.66 h.

For the compound `O=c1cc(-c2ccccc2)oc2cc(O)cc(O)c12` [chrysin (untreated drug), 5,7-dihydroxyflavone], in data set [2] (rats, oral, versus topotecan only), the “effect on oral exposure of topotecan” value is on record as “no effect”. In data set [3], this compound displayed a solubility at 24 h of 3.04 ± 0.19 µg/mL (≈ 11.9 µM). The IC50 in data set [4] was 390 ± 130 nM.
